Test results reported in ChEMBL document CHEMBL1139738, “Pyridine-3-propanoic acids: Discovery of dual PPARalpha/gamma agonists as antidiabetic agents” (Bioorg Med Chem Lett, 2006).

Legend:
[1] = biological target: T1, Peroxisome proliferator-activated receptor alpha (Homo sapiens) (UniProt Q07869); experiment: Agonist activity at human PPAR alpha in a HepG2 cells by PPAR-GAL4 transactivation assay relative to GW-2331; format: functional, cell-based
T1 sequence (whole entry): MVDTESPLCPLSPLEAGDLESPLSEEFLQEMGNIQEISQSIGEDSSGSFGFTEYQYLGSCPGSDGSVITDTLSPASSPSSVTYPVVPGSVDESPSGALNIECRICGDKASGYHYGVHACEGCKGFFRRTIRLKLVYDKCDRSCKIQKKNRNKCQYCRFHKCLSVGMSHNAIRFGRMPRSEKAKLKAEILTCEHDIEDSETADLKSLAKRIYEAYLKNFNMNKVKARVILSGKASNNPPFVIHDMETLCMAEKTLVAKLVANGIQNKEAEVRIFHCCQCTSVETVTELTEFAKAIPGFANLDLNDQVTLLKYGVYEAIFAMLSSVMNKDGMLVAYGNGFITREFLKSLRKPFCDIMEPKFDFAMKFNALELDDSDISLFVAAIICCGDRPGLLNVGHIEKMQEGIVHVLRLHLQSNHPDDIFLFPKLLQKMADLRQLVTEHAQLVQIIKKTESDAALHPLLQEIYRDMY

[2] = biological target: T2, Peroxisome proliferator-activated receptor alpha (Homo sapiens, UniProt Q07869); experiment: Displacement of radiolabeled GW-2331 from human PPAR alpha by SPA binding assay
T2 sequence (Q07869 whole entry): T1 sequence (whole entry)

[3] = biological target: T2, Peroxisome proliferator-activated receptor alpha; experiment: Agonist activity at human PPAR alpha in a HepG2 cells by PPAR-GAL4 transactivation assay; format: functional, cell-based
[4] = biological target: T3, Peroxisome proliferator-activated receptor gamma (Homo sapiens, UniProt P37231); experiment: Agonist activity at human PPAR gamma in a HepG2 cells by PPAR-GAL4 transactivation assay; format: functional, cell-based
T3 sequence (P37231 whole entry): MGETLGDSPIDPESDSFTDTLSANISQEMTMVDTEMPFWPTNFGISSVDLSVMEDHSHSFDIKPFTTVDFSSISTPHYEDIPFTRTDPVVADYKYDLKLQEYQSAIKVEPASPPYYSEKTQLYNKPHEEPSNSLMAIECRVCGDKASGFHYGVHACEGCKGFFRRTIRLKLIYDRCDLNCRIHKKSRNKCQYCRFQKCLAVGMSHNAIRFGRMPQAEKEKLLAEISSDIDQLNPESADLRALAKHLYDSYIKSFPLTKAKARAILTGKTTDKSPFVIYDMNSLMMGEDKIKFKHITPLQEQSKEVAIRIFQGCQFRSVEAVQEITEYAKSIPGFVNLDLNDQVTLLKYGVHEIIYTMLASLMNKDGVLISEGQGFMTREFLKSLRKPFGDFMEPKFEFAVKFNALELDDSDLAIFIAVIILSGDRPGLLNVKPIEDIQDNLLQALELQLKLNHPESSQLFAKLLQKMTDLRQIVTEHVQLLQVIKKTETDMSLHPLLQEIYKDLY

[5] = biological target: T3, Peroxisome proliferator-activated receptor gamma; experiment: Displacement of radiolabeled darglitazone from human PPAR gamma by SPA binding assay
[6] = Half life in orally dosed Sprague-Dawley rat; format: ADME, organism-based; conditions: in vivo, po
Method in brief: (§1)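 Pharmacokinetics in male Sprague–Dawley rats given iv and oral doses. Outputs are iv clearance (mL/min/kg), oral half-life, dose-normalized oral AUC (h μg/mL) and oral bioavailability (%).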

[7] = Clearance in iv dosed Sprague-Dawley rat; format: ADME, organism-based; conditions: in vivo; method in brief: as §1
Mus musculus [8] = experiment: Increase in body weight in orally dosed db/db mouse at 0.03 mg/kg after 8 days relative to control; format: functional; conditions: route oral
Method in brief: (§2)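 Male db/db mice, 7 weeks old, with lean controls, given vehicle or compound by oral gavage once daily for 8 days. Plasma glucose, triglycerides, hematocrit and body weight measured before dosing on day −1 and 2 h post-dose on day 8. Percent change is expressed versus vehicle control, with significance at p < 0.05.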

[9] = Oral bioavailability in Sprague-Dawley rat; format: ADME, organism-based; conditions: in vivo; method in brief: as §1
Mus musculus [10] = experiment: Reduction of plasma triglycerides in orally dosed db/db mouse at 1 mg/kg after 8 days relative to control; format: functional; parameters: scale not given: the % may be the effect or the level left; conditions: route oral; method in brief: as §2
Mus musculus [11] = experiment: Reduction of hematocrit in orally dosed db/db mouse at 1 mg/kg after 8 days relative to control; format: functional; parameters: scale not given: the % may be the effect or the level left; conditions: route oral; method in brief: as §2
Mus musculus [12] = experiment: Reduction of plasma glucose in orally dosed db/db mouse at 1 mg/kg after 8 days relative to control; format: functional; parameters: scale not given: the % may be the effect or the level left; conditions: route oral; method in brief: as §2
Mus musculus [13] = experiment: Reduction of plasma glucose in orally dosed db/db mouse at 0.03 mg/kg after 8 days relative to control; format: functional; parameters: scale not given: the % may be the effect or the level left; conditions: route oral; method in brief: as §2
Mus musculus [14] = experiment: Reduction of hematocrit in orally dosed db/db mouse at 0.03 mg/kg after 8 days relative to control; format: functional; parameters: scale not given: the % may be the effect or the level left; conditions: route oral; method in brief: as §2
Mus musculus [15] = experiment: Reduction of plasma triglycerides in orally dosed db/db mouse at 0.03 mg/kg after 8 days relative to control; format: functional; parameters: scale not given: the % may be the effect or the level left; conditions: route oral; method in brief: as §2
Mus musculus [16] = experiment: Increase in body weight in orally dosed db/db mouse at 1 mg/kg after 8 days relative to control; format: functional; conditions: route oral; method in brief: as §2
[17] = biological target: T1, Peroxisome proliferator-activated receptor alpha (Homo sapiens); experiment: Displacement of radiolabeled GW-2331 from human PPAR alpha by SPA assay at 100 uM
Method in brief: (§3)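 Scintillation proximity assay on human PPARα using radiolabelled GW2331 as the displaced ligand, following published procedures. Single-concentration lines report percent displacement at the stated test concentration; Ki was determined for compounds with a full curve.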

Mus musculus [18] = experiment: Reduction of hematocrit in orally dosed db/db mouse at 10 mg/kg after 8 days relative to control; format: functional; parameters: scale not given: the % may be the effect or the level left; conditions: route oral; method in brief: as §2
Mus musculus [19] = experiment: Increase in body weight in orally dosed db/db mouse at 10 mg/kg in a 8 day study; format: functional; conditions: route oral; method in brief: as §2
Mus musculus [20] = experiment: Reduction of plasma triglycerides in orally dosed db/db mouse at 10 mg/kg after 8 days relative to control; format: functional; parameters: scale not given: the % may be the effect or the level left; conditions: route oral; method in brief: as §2
Mus musculus [21] = experiment: Reduction of plasma glucose in orally dosed db/db mouse at 10 mg/kg after 8 days relative to control; format: functional; parameters: scale not given: the % may be the effect or the level left; conditions: route oral; method in brief: as §2
[22] = biological target: T4, Peroxisome proliferator-activated receptor gamma (Homo sapiens) (UniProt P37231); experiment: Displacement of radiolabeled darglitazone from human PPAR gamma at 100 uM by SPA assay
T4 sequence (whole entry): T3 sequence (P37231 whole entry)
Method in brief: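 Scintillation proximity assay on human PPARγ using radiolabelled darglitazone as the displaced ligand, following published procedures. Single-concentration lines report percent displacement at the stated test concentration; Ki was determined for compounds with a full curve.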

[23] = biological target: T1, Peroxisome proliferator-activated receptor alpha (Homo sapiens); experiment: Displacement of radiolabeled GW-2331 from human PPAR alpha by SPA assay at 11 uM; method in brief: as §3

| Compound | %max [1] [%] | Ki [2] [nM] | EC50 [3] [nM] | also measured |
| --- | --- | --- | --- | --- |
| COC(C)(Cc1ccc(OCCc2nc(-c3ccccc3)oc2C)nc1)C(=O)O (stereo not given) | 106 | 330 | 144 |  |
| Cc1oc(-c2ccc(C#N)cc2)nc1CCOc1ccc(CC2(C(=O)O)CCCO2)cn1 (stereo not given) | 167 | 314 | 31 | EC50 [4]: 28 nM; Ki [5]: 334 nM |
| COc1ccc(-c2nc(CCOc3ccc(CC4(C(=O)O)CCCO4)cn3)c(C)o2)cc1 (stereo not given) | 96 | 65 | 486 |  |
| Cc1oc(-c2ccccc2)nc1CCOc1ccc(CC2(C(=O)O)CCCO2)cn1 (stereo not given) | 106 | 78 | 48 |  |
| Cc1oc(-c2ccccc2)nc1CCOc1ccc(C[C@]2(C(=O)O)CCCO2)cn1 | 89 | 32 | 165 | half-life [6]: 282 min; clearance [7]: 2.5 mL/min/kg; Activity (Mus musculus [8]): 11.7%; bioavailability [9]: 59%; Activity (Mus musculus [10]): 147%; Activity (Mus musculus [11]): 8.7%; Activity (Mus musculus [12]): 99%; Activity (Mus musculus [13]): 37%; Activity (Mus musculus [14]): 7.2%; Activity (Mus musculus [15]): 67%; Activity (Mus musculus [16]): 15.7% |
| Cc1oc(-c2ccccc2)nc1CCOc1ccc(CC(C(=O)O)C(C)C)cn1 (stereo not given) | 93 | 4100 | 426 |  |
| COC(Cc1ccc(OCCc2ccc(Oc3cccc(Cl)c3)cc2C)nc1)C(=O)O (stereo not given) | 100 | 13 | 133 | EC50 [4]: 50 nM; Ki [5]: 15 nM |
| CN(CCOc1ccc(CC2SC(=O)NC2=O)cc1)c1ccccn1 (stereo not given) | 6 |  |  |  |
| Cc1oc(-c2ccccc2)nc1CCOc1ccc(CC(CC(C)C)C(=O)O)cn1 (stereo not given) | 98 | 430 | 1720 | EC50 [4]: 1650 nM; Ki [5]: 360 nM |
| Cc1oc(-c2cccc(Cl)c2)nc1CCOc1ccc(CC2(C(=O)O)CCCO2)cn1 (stereo not given) | 117 | 99 | 46 |  |
| Cc1oc(-c2ccc(Cl)cc2)nc1CCOc1ccc(CC2(C(=O)O)CCCO2)cn1 (stereo not given) | 87 | 14 | 10 |  |
| COC(Cc1ccc(OCCc2nc(-c3ccccc3)oc2C)nc1)C(=O)O (stereo not given) | 95 | 180 | 83 |  |
| Cc1oc(-c2cccc(C(F)(F)F)c2)nc1CCOc1ccc(CC2(C(=O)O)CCCO2)cn1 (stereo not given) | 81 | 100 | 8 |  |
| Cc1oc(-c2ccccc2)nc1CCOc1ccc(CC2(C(=O)O)CCCCO2)cn1 (stereo not given) | 96 | 78 | 228 |  |
| Cc1ccc(-c2nc(CCOc3ccc(CC4(C(=O)O)CCCO4)cn3)c(C)o2)cc1 (stereo not given) | 84 | 31 | 23 |  |
| Cc1oc(-c2ccccc2)nc1CCOc1ccc(CC2(C(=O)O)CCC2)cn1 | 94 | 633 | 238 | EC50 [4]: 125 nM; Ki [5]: 394 nM |

| Compound | %max [1] [%] | Ki [2] [nM] | EC50 [3] [nM] | also measured |
| --- | --- | --- | --- | --- |
| CCC(Cc1ccc(OCCc2nc(-c3ccccc3)oc2C)nc1)C(=O)O (stereo not given) | 106 | 1300 | 150 |  |
| Cc1oc(-c2ccccc2)nc1CCOc1ccc(CC(C(=O)O)C(C)(C)C)cn1 (stereo not given) |  | 9400 |  | Ki [5]: 12000 nM |
| CCOC(Cc1ccc(OCCc2nc(-c3ccccc3)oc2C)nc1)C(=O)O (stereo not given) | 96 | 43 | 33 |  |
| Cc1oc(-c2ccccc2)nc1CCOc1ccc(CC2(C(=O)O)CCOC2)cn1 (stereo not given) |  |  |  | inhibition [17]: 33%; Ki [5]: 17000 nM |
| CCCC(Cc1ccc(OCCc2nc(-c3ccccc3)oc2C)nc1)C(=O)O (stereo not given) | 92 | 880 | 770 |  |
| Cc1oc(-c2ccc(C(F)(F)F)cc2)nc1CCOc1ccc(CC2(C(=O)O)CCCO2)cn1 (stereo not given) | 143 | 21 | 11 |  |
| Cc1oc(-c2ccccc2)nc1CCOc1ccc(CC2(C(=O)O)CCCCC2)cn1 |  | 8300 |  |  |
| Cc1oc(-c2ccccc2)nc1CCCOc1ccc(CC2(C(=O)O)CCCO2)cn1 (stereo not given) |  | 1840 |  | Ki [5]: 810 nM |
| Cc1oc(-c2ccccc2)nc1CCOc1ccc(CC2(C(=O)O)CC2)cn1 | 39 |  | 6150 | inhibition [17]: 44% |
| CO[C@@](C)(Cc1ccc(OCCc2nc(-c3ccccc3)oc2C)nc1)C(=O)O | 99 | 570 | 111 | half-life [6]: 582 min; Activity (Mus musculus [18]): 7.2%; clearance [7]: 2.2 mL/min/kg; bioavailability [9]: 87%; Activity (Mus musculus [19]): 16.8%; Activity (Mus musculus [10]): 177%; Activity (Mus musculus [11]): 3.8%; Activity (Mus musculus [12]): 88%; Activity (Mus musculus [20]): 205%; Activity (Mus musculus [16]): 13.2%; Activity (Mus musculus [21]): 106% |
| Cc1oc(-c2ccccc2)nc1CCOc1ccc(CC(C)(C)C(=O)O)cn1 | 112 | 6800 | 534 |  |
| Cc1oc(-c2ccccc2)nc1CCOc1ccc(CC2(C(=O)O)CCOCC2)cn1 |  |  |  | Activity [22]: 32%; inhibition [23]: 2% |
| Cc1cccc(-c2nc(CCOc3ccc(CC4(C(=O)O)CCCO4)cn3)c(C)o2)c1 (stereo not given) | 86 | 277 | 134 |  |
| COc1cccc(-c2nc(CCOc3ccc(CC4(C(=O)O)CCCO4)cn3)c(C)o2)c1 (stereo not given) | 104 | 215 | 90 |  |
| Cc1oc(-c2ccccc2)nc1CCOc1ccc(CC(C)C(=O)O)cn1 (stereo not given) | 93 | 3000 | 287 |  |
| CCOC(CC)(Cc1ccc(OCCc2nc(-c3ccccc3)oc2C)nc1)C(=O)O (stereo not given) | 64 | 15100 | 4670 | EC50 [4]: 2810 nM; Ki [5]: 14400 nM |
